Compound activity (PubChem BioAssay)
PLC-beta3 inh – human PLC-beta3 inhibitors, primary screen, biochemical, fluorescence | 1-phosphatidylinositol 4,5-bisphosphate phosphodiesterase beta-3 (Homo sapiens), Q01970 | Purified PLC-beta3, fluorogenic substrate | inhibition, % at 12.2 µM | hit rate 0.18% among 370,000 | AID 720704, 2013; in the data active means inhibition above about 11%
PLCg1 inh – PLC-gamma1 enzyme inhibitors, primary screen, biochemical, fluorescence, purified enzyme | 1-phosphatidylinositol 4,5-bisphosphate phosphodiesterase gamma-1 (Homo sapiens), P19174 | AID 720700, 2013 | fluorogenic substrate | hit rate 0.84% among 370,000 | inhibition, % at 12.2 µM; in the data active means inhibition above about 9.5%
DDE Tn7 FP inh – inhibitors of Tn7 peptide binding to fibrin DD(E), primary screen, biochemical, fluorescence polarization, human fibrin, Tn7 probe. AID 720508, 2013. inhibition, % at 8.3 µM. hit rate 0.13% among 370,000. FP displacement of FITC-Tn7 peptide from fibrin DD(E); 0% = median of compound wells per plate;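 active means inhibition above the mean of compounds falling within the control limits plus 3 SD of them, cut at about 14% in these data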
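Test system: human clot-derived fibrin DD(E) complex / Quantity: 2 µM final DD(E) protein / Incubation: 10 min plus 3 h, room temperature / Measured by: fluorescence polarization / Benchmarks: high control of 10 µM Aha-Tn7 peptide / Replicates: singlicate testing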
ADAM17 inh – ADAM17 inhibitors, primary screen, biochemical, QFRET; inhibition, % at 6.95 µM; AID 720648, 2013; recombinant ADAM17, EDANS/DABCYL FRET peptide cleavage; hit rate 0.83% among 370,000;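 active means inhibition above the mean of compounds lying between control limits plus 3 SD, set per campaign, cut at about 8.5% in these data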
ADAM10 inh – human ADAM10 inhibitors, primary screen, biochemical, QFRET, HTS. recombinant ADAM10, EDANS/DABCYL FRET peptide cleavage, 3 h. inhibition, % at 7 µM. hit rate 0.62% among 370,000. AID 720582, 2013;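 active means inhibition above a per-campaign cutoff equal to the mean of compounds falling between control-based bounds plus 3 SD, cut at about 20% in these data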
Tn6 DDE FP – inhibitors of Tn6 peptide binding to fibrin DD(E), primary screen, biochemical, fluorescence polarization, human fibrin, Tn6 probe; Fibrin DD(E) TRITC-Tn6 fluorescence polarization displacement; inhibition, % at 8.3 µM; hit rate 0.21% among 370,000; AID 720509, 2013;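 active means inhibition above a per-campaign cutoff: mean of compounds within control limits plus 3 SD, cut at about 15% in these data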
ADAM10 confirm – human ADAM10 inhibitors, confirmation, biochemical, QFRET, triplicate; shares compounds with ADAM10 inh; ADAM10 QFRET peptide cleavage, EDANS fluorescence; inhibition, % at 6.95 µM; hit rate 1% among 2,100; AID 743208, 2013;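 active means inhibition above about 20% chosen separately for each screening run, limit read from the data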
ADAM17 ctr – ADAM17 inhibitors, counter-screen for ADAM10 exosite inhibitor project, biochemical, QFRET, high throughput; shares compounds with ADAM10 inh; ADAM17 QFRET peptide cleavage, EDANS fluorescence; inhibition, % at 6.95 µM; hit rate 0.5% among 2,100;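 active means mean triplicate inhibition above the solvent-only control wells' mean plus 3 SD, cut at about 12% in these data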
ADAM10 counter – ADAM10 inhibitors, counter-screen for ADAM17 exosite inhibitor project, biochemical, FRET, human ADAM10 | hit rate 47% among 2,900 | shares compounds with ADAM17 inh | recombinant ADAM10, EDANS/DABCYL FRET peptide cleavage, 3 h | AID 743256, 2014 | inhibition, % at 6.95 µM;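 active means mean inhibition over the triplicate runs exceeds the activity threshold set in the earlier primary screen, cut at about 20% in these data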
ADAM17 confirm – ADAM17 inhibitors, hit retest, confirmation, biochemical, QFRET peptide cleavage; inhibition, % at 6.95 µM; recombinant ADAM17, EDANS/DABCYL QFRET peptide cleavage; shares compounds with ADAM17 inh; hit rate 65% among 2,900;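 active means mean inhibition across replicates above the hit cutoff set in the primary screen, cut at about 8.5% in these data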
Hits are given with their value. This is a sample that favours compounds with a hit; in the whole collection about 2.3% have one here.

Results for O=C(CSc1ccc2ccccc2c1Br)Nc1cccc(S(=O)(=O)NC2=NCCCCC2)c1 ?
PLC-beta3 inh: inactive; PLCg1 inh: inactive; DDE Tn7 FP inh: inactive; ADAM17 inh: 13.7; ADAM10 inh: 35.5; Tn6 DDE FP: inactive; ADAM10 confirm: inactive; ADAM17 ctr: inactive; ADAM10 counter: 28.3; ADAM17 confirm: 19.7

How did Cc1cccc(-c2cccc3c4c([nH]c23)[C@@H]2C[C@H](N(C)C(=O)NC3CCCCC3)[C@H]([C@H](C)O)C(=O)N2CC4)c1 do in these assays?
PLC-beta3 inh: inactive; PLCg1 inh: inactive; DDE Tn7 FP inh: inactive; ADAM17 inh: inactive; ADAM10 inh: inactive; Tn6 DDE FP: inactive

What do the screens show for `COc1ccc(/C=C/C(Cc2cccc(C(C)=O)c2)c2ccc(C)cc2)cc1` (centres undefined)?
PLC-beta3 inh: inactive; PLCg1 inh: inactive; DDE Tn7 FP inh: inactive; ADAM17 inh: inactive; ADAM10 inh: inactive; Tn6 DDE FP: inactive

How did CCC[C@@H](/C=C/C(=O)OC(C)(C)C)Sc1ccccc1OC do in these assays?
PLC-beta3 inh: inactive; PLCg1 inh: inactive; DDE Tn7 FP inh: inactive; ADAM17 inh: inactive; ADAM10 inh: inactive; Tn6 DDE FP: inactive

Results for COC(CNC(=O)[C@H](Cc1ccccc1)NC(C)(C)C(=O)NC1CCCCC1)OC ?
PLC-beta3 inh: inactive; PLCg1 inh: inactive; DDE Tn7 FP inh: inactive; ADAM17 inh: inactive; ADAM10 inh: inactive; Tn6 DDE FP: inactive

Results for Cc1ccc(S(=O)(=O)N(C)c2ccc(C(=O)Nc3cccc(C)n3)cc2)cc1 ?
PLC-beta3 inh: inactive; PLCg1 inh: inactive; DDE Tn7 FP inh: inactive; ADAM17 inh: 15; ADAM10 inh: 20; Tn6 DDE FP: inactive; ADAM10 confirm: inactive; ADAM17 ctr: inactive; ADAM10 counter: inactive; ADAM17 confirm: inactive

How did CC(C)(N[C@@H](Cc1c[nH]c2ccccc12)C(=O)NCCCc1ccccc1)C(=O)NCc1ccccc1 do in these assays?
PLC-beta3 inh: inactive; PLCg1 inh: inactive; DDE Tn7 FP inh: inactive; ADAM17 inh: inactive; ADAM10 inh: inactive; Tn6 DDE FP: inactive

Results for CC(C)Oc1ccc(C(=O)NC2(C(F)(F)F)NC(=O)N(CCCc3ccccc3)C2=O)cc1 (centres undefined) ?
PLC-beta3 inh: inactive; PLCg1 inh: inactive; DDE Tn7 FP inh: inactive; ADAM17 inh: 10.3; ADAM10 inh: 25.3; Tn6 DDE FP: inactive; ADAM10 confirm: inactive; ADAM17 ctr: inactive; ADAM10 counter: 31.4; ADAM17 confirm: 17.7

How did CCOC(=O)C1CCN(C(=O)c2cccc(C(=O)N3CCC(C(=O)OCC)CC3)c2)CC1 do in these assays?
PLC-beta3 inh: inactive; PLCg1 inh: inactive; DDE Tn7 FP inh: inactive; ADAM17 inh: inactive; ADAM10 inh: inactive; Tn6 DDE FP: inactive
